system: not listed separately; assay: Inhibition of calf ALR2; parameters: species or system Bos taurus
Method in brief: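 Partially purified ALR2 extracted from calf eye. D,L-glyceraldehyde was the substrate with NADPH as cofactor, and sulindac served as reference. IC50 values are given ± SEM from n = 3. Kinetics were also run with inhibitor at 20 µM, varying substrate or NADPH for Km and inhibition type.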

| Structure (SMILES) | IC50 |
| --- | --- |
| Cc1ccc(S(=O)(=O)N2C(=O)NC3(CC4CCC3C4)C2=O)cc1 (stereo unspecified) | 1.8 µM |
| CC1=C(CC(=O)O)c2cc(F)ccc2/C1=C\c1ccc([S+](C)[O-])cc1 (stereo unspecified) [SULINDAC] | 0.293 µM |
| O=C1NC2(CC3CCC2C3)C(=O)N1S(=O)(=O)c1ccc(Br)cc1 (stereo unspecified) | 15.4 µM |
| O=C1NC2(CC3CCC2C3)C(=O)N1S(=O)(=O)c1ccc2ccccc2c1 (stereo unspecified) | 3.8 µM |
| COc1ccc(S(=O)(=O)N2C(=O)NC3(CC4CCC3C4)C2=O)cc1 (stereo unspecified) | 4.4 µM |
| O=C1NC2(CC3CCC2C3)C(=O)N1S(=O)(=O)c1ccc([N+](=O)[O-])cc1 (stereo unspecified) | 13.1 µM |
| O=C1NC2(CC3CCC2C3)C(=O)N1S(=O)(=O)c1ccc(Cl)cc1 (stereo unspecified) | 5.59 µM |
| O=C1c2ccccc2C(=O)c2cc(S(=O)(=O)N3C(=O)NC4(CC5CCC4C5)C3=O)ccc21 (stereo unspecified) | 4.5 µM |

species: Rattus norvegicus; assay: Antidiabetic activity in albino rat diabetic model assessed as plasma glucose level measured after 1 hr (reference value: 274 +/- 4.73 mg/dl); format: functional

| Structure (SMILES) | Activity |
| --- | --- |
| Cc1ccc(S(=O)(=O)N2C(=O)NC3(CC4CCC3C4)C2=O)cc1 (stereo unspecified) | 506 mg/dL |
| O=C1NC2(CC3CCC2C3)C(=O)N1S(=O)(=O)c1ccc(Br)cc1 (stereo unspecified) | 289 mg/dL |
| O=C1NC2(CC3CCC2C3)C(=O)N1S(=O)(=O)c1ccc2ccccc2c1 (stereo unspecified) | 210 mg/dL |
| COc1ccc(S(=O)(=O)N2C(=O)NC3(CC4CCC3C4)C2=O)cc1 (stereo unspecified) | 413 mg/dL |
| O=C1NC2(CC3CCC2C3)C(=O)N1S(=O)(=O)c1ccc([N+](=O)[O-])cc1 (stereo unspecified) | 399 mg/dL |
| O=C1NC2(CC3CCC2C3)C(=O)N1S(=O)(=O)c1ccc(Cl)cc1 (stereo unspecified) | 392 mg/dL |
| O=C1c2ccccc2C(=O)c2cc(S(=O)(=O)N3C(=O)NC4(CC5CCC4C5)C3=O)ccc21 (stereo unspecified) | 460 mg/dL |
| COc1ccc(Cl)cc1C(=O)NCCc1ccc(S(=O)(=O)NC(=O)NC2CCCCC2)cc1 [GLYBURIDE] | 350 mg/dL |

system: not listed separately; assay: Inhibition of calf ALR1; parameters: species or system Bos taurus
Method in brief: (§1)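 ALR1 (aldehyde reductase) partially purified from calf kidney. Values are IC50 ± SEM in µM, or percent inhibition at 0.6 mM. Valproic acid served as positive control to validate the assay.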

| Structure (SMILES) | IC50 |
| --- | --- |
| Cc1ccc(S(=O)(=O)N2C(=O)NC3(CC4CCC3C4)C2=O)cc1 (stereo unspecified) | 117 µM |
| COc1ccc(S(=O)(=O)N2C(=O)NC3(CC4CCC3C4)C2=O)cc1 (stereo unspecified) | 40.2 µM |
| O=C1NC2(CC3CCC2C3)C(=O)N1S(=O)(=O)c1ccc([N+](=O)[O-])cc1 (stereo unspecified) | 44.8 µM |
| O=C1NC2(CC3CCC2C3)C(=O)N1S(=O)(=O)c1ccc(Cl)cc1 (stereo unspecified) | 61.1 µM |

species: Rattus norvegicus; assay: Antidiabetic activity in albino rat diabetic model assessed as plasma glucose level measured after 2 hrs (reference value: 251 +/- 2.91 mg/dl); format: functional

| Structure (SMILES) | Activity |
| --- | --- |
| Cc1ccc(S(=O)(=O)N2C(=O)NC3(CC4CCC3C4)C2=O)cc1 (stereo unspecified) | 421 mg/dL |
| O=C1NC2(CC3CCC2C3)C(=O)N1S(=O)(=O)c1ccc(Br)cc1 (stereo unspecified) | 273 mg/dL |
| O=C1NC2(CC3CCC2C3)C(=O)N1S(=O)(=O)c1ccc2ccccc2c1 (stereo unspecified) | 389 mg/dL |
| COc1ccc(S(=O)(=O)N2C(=O)NC3(CC4CCC3C4)C2=O)cc1 (stereo unspecified) | 353 mg/dL |
| O=C1NC2(CC3CCC2C3)C(=O)N1S(=O)(=O)c1ccc([N+](=O)[O-])cc1 (stereo unspecified) | 429 mg/dL |
| O=C1NC2(CC3CCC2C3)C(=O)N1S(=O)(=O)c1ccc(Cl)cc1 (stereo unspecified) | 287 mg/dL |
| O=C1c2ccccc2C(=O)c2cc(S(=O)(=O)N3C(=O)NC4(CC5CCC4C5)C3=O)ccc21 (stereo unspecified) | 399 mg/dL |
| COc1ccc(Cl)cc1C(=O)NCCc1ccc(S(=O)(=O)NC(=O)NC2CCCCC2)cc1 [GLYBURIDE] | 289 mg/dL |

species: Rattus norvegicus; assay: Antidiabetic activity in albino rat diabetic model assessed as plasma glucose level measured after 5 hrs (reference value: 275 +/- 3.53 mg/dl); format: functional

| Structure (SMILES) | Activity |
| --- | --- |
| Cc1ccc(S(=O)(=O)N2C(=O)NC3(CC4CCC3C4)C2=O)cc1 (stereo unspecified) | 163 mg/dL |
| O=C1NC2(CC3CCC2C3)C(=O)N1S(=O)(=O)c1ccc(Br)cc1 (stereo unspecified) | 352 mg/dL |
| O=C1NC2(CC3CCC2C3)C(=O)N1S(=O)(=O)c1ccc2ccccc2c1 (stereo unspecified) | 401 mg/dL |
| COc1ccc(S(=O)(=O)N2C(=O)NC3(CC4CCC3C4)C2=O)cc1 (stereo unspecified) | 565 mg/dL |
| O=C1NC2(CC3CCC2C3)C(=O)N1S(=O)(=O)c1ccc([N+](=O)[O-])cc1 (stereo unspecified) | 349 mg/dL |
| O=C1NC2(CC3CCC2C3)C(=O)N1S(=O)(=O)c1ccc(Cl)cc1 (stereo unspecified) | 215 mg/dL |
| O=C1c2ccccc2C(=O)c2cc(S(=O)(=O)N3C(=O)NC4(CC5CCC4C5)C3=O)ccc21 (stereo unspecified) | 187 mg/dL |
| COc1ccc(Cl)cc1C(=O)NCCc1ccc(S(=O)(=O)NC(=O)NC2CCCCC2)cc1 [GLYBURIDE] | 220 mg/dL |

species: Rattus norvegicus; assay: Antidiabetic activity in albino rat diabetic model assessed as plasma glucose level measured after 3 hrs (reference value: 263 +/- 10.67 mg/dl); format: functional

| Structure (SMILES) | Activity |
| --- | --- |
| Cc1ccc(S(=O)(=O)N2C(=O)NC3(CC4CCC3C4)C2=O)cc1 (stereo unspecified) | 305 mg/dL |
| O=C1NC2(CC3CCC2C3)C(=O)N1S(=O)(=O)c1ccc(Br)cc1 (stereo unspecified) | 357 mg/dL |
| O=C1NC2(CC3CCC2C3)C(=O)N1S(=O)(=O)c1ccc2ccccc2c1 (stereo unspecified) | 393 mg/dL |
| COc1ccc(S(=O)(=O)N2C(=O)NC3(CC4CCC3C4)C2=O)cc1 (stereo unspecified) | 544 mg/dL |
| O=C1NC2(CC3CCC2C3)C(=O)N1S(=O)(=O)c1ccc([N+](=O)[O-])cc1 (stereo unspecified) | 482 mg/dL |
| O=C1NC2(CC3CCC2C3)C(=O)N1S(=O)(=O)c1ccc(Cl)cc1 (stereo unspecified) | 283 mg/dL |
| O=C1c2ccccc2C(=O)c2cc(S(=O)(=O)N3C(=O)NC4(CC5CCC4C5)C3=O)ccc21 (stereo unspecified) | 338 mg/dL |
| COc1ccc(Cl)cc1C(=O)NCCc1ccc(S(=O)(=O)NC(=O)NC2CCCCC2)cc1 [GLYBURIDE] | 250 mg/dL |

species: Rattus norvegicus; assay: Antidiabetic activity in albino rat diabetic model assessed as plasma glucose level measured after 6 hrs (reference value: 285 +/- 8.66 mg/dl); format: functional

| Structure (SMILES) | Activity |
| --- | --- |
| Cc1ccc(S(=O)(=O)N2C(=O)NC3(CC4CCC3C4)C2=O)cc1 (stereo unspecified) | 128 mg/dL |
| O=C1NC2(CC3CCC2C3)C(=O)N1S(=O)(=O)c1ccc(Br)cc1 (stereo unspecified) | 337 mg/dL |
| O=C1NC2(CC3CCC2C3)C(=O)N1S(=O)(=O)c1ccc2ccccc2c1 (stereo unspecified) | 414 mg/dL |
| COc1ccc(S(=O)(=O)N2C(=O)NC3(CC4CCC3C4)C2=O)cc1 (stereo unspecified) | 600 mg/dL |
| O=C1NC2(CC3CCC2C3)C(=O)N1S(=O)(=O)c1ccc([N+](=O)[O-])cc1 (stereo unspecified) | 502 mg/dL |
| O=C1NC2(CC3CCC2C3)C(=O)N1S(=O)(=O)c1ccc(Cl)cc1 (stereo unspecified) | 143 mg/dL |
| O=C1c2ccccc2C(=O)c2cc(S(=O)(=O)N3C(=O)NC4(CC5CCC4C5)C3=O)ccc21 (stereo unspecified) | 99 mg/dL |
| COc1ccc(Cl)cc1C(=O)NCCc1ccc(S(=O)(=O)NC(=O)NC2CCCCC2)cc1 [GLYBURIDE] | 170 mg/dL |

species: Rattus norvegicus; assay: Antidiabetic activity in albino rat diabetic model assessed as plasma glucose level measured after 7 hrs (reference value: 280 +/- 6.51 mg/dl); format: functional

| Structure (SMILES) | Activity |
| --- | --- |
| Cc1ccc(S(=O)(=O)N2C(=O)NC3(CC4CCC3C4)C2=O)cc1 (stereo unspecified) | 114 mg/dL |
| O=C1NC2(CC3CCC2C3)C(=O)N1S(=O)(=O)c1ccc(Br)cc1 (stereo unspecified) | 245 mg/dL |
| O=C1NC2(CC3CCC2C3)C(=O)N1S(=O)(=O)c1ccc2ccccc2c1 (stereo unspecified) | 430 mg/dL |
| COc1ccc(S(=O)(=O)N2C(=O)NC3(CC4CCC3C4)C2=O)cc1 (stereo unspecified) | 620 mg/dL |
| O=C1NC2(CC3CCC2C3)C(=O)N1S(=O)(=O)c1ccc([N+](=O)[O-])cc1 (stereo unspecified) | 542 mg/dL |
| O=C1NC2(CC3CCC2C3)C(=O)N1S(=O)(=O)c1ccc(Cl)cc1 (stereo unspecified) | 128 mg/dL |
| O=C1c2ccccc2C(=O)c2cc(S(=O)(=O)N3C(=O)NC4(CC5CCC4C5)C3=O)ccc21 (stereo unspecified) | 86 mg/dL |
| COc1ccc(Cl)cc1C(=O)NCCc1ccc(S(=O)(=O)NC(=O)NC2CCCCC2)cc1 [GLYBURIDE] | 150 mg/dL |

species: Bos taurus; assay: Inhibition of calf ALR1 at 0.6 mM; method in brief: as §1

| Structure (SMILES) | inhibition |
| --- | --- |
| O=C1NC2(CC3CCC2C3)C(=O)N1S(=O)(=O)c1ccc(Br)cc1 (stereo unspecified) | 43.2% |
| O=C1NC2(CC3CCC2C3)C(=O)N1S(=O)(=O)c1ccc2ccccc2c1 (stereo unspecified) | 36.8% |
| O=C1c2ccccc2C(=O)c2cc(S(=O)(=O)N3C(=O)NC4(CC5CCC4C5)C3=O)ccc21 (stereo unspecified) | 41.6% |

species: Rattus norvegicus; assay: Antidiabetic activity in albino rat diabetic model assessed as plasma glucose level measured after 4 hrs (reference value: 291 +/- 6.40 mg/dl); format: functional

| Structure (SMILES) | Activity |
| --- | --- |
| Cc1ccc(S(=O)(=O)N2C(=O)NC3(CC4CCC3C4)C2=O)cc1 (stereo unspecified) | 225 mg/dL |
| O=C1NC2(CC3CCC2C3)C(=O)N1S(=O)(=O)c1ccc(Br)cc1 (stereo unspecified) | 353 mg/dL |
| O=C1NC2(CC3CCC2C3)C(=O)N1S(=O)(=O)c1ccc2ccccc2c1 (stereo unspecified) | 471 mg/dL |
| COc1ccc(S(=O)(=O)N2C(=O)NC3(CC4CCC3C4)C2=O)cc1 (stereo unspecified) | 570 mg/dL |
| O=C1NC2(CC3CCC2C3)C(=O)N1S(=O)(=O)c1ccc([N+](=O)[O-])cc1 (stereo unspecified) | 421 mg/dL |
| O=C1NC2(CC3CCC2C3)C(=O)N1S(=O)(=O)c1ccc(Cl)cc1 (stereo unspecified) | 280 mg/dL |
| O=C1c2ccccc2C(=O)c2cc(S(=O)(=O)N3C(=O)NC4(CC5CCC4C5)C3=O)ccc21 (stereo unspecified) | 281 mg/dL |
| COc1ccc(Cl)cc1C(=O)NCCc1ccc(S(=O)(=O)NC(=O)NC2CCCCC2)cc1 [GLYBURIDE] | 239 mg/dL |
